From PubChem
RGS16-Gao HTS = modulates binding between human RGS16 and Galphao; O15492+P09471; bead-based flow cytometry RGS16-Galphao binding, fluorescence; actives lie on both sides; binding response (% of control), % at 10 µM; hit rate 0.38% among 220,000; AID 1441;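 note: Galphao activated by GDP with aluminum fluoride before binding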
ABCB1 inh = blocks JC-1 efflux by human ABCB1 transporter; inhibition, % at 6.6 µM; hit rate 0.067% among 190,000; P08183; CCRF-Adr cells, flow cytometry; in the data active = inhibition above about 40%;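 note: 0% = vehicle and 100% = reference inhibitor; higher value means more JC-1 retained so stronger ABCB1 efflux block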
Target sequence (P08183 whole entry, looked up): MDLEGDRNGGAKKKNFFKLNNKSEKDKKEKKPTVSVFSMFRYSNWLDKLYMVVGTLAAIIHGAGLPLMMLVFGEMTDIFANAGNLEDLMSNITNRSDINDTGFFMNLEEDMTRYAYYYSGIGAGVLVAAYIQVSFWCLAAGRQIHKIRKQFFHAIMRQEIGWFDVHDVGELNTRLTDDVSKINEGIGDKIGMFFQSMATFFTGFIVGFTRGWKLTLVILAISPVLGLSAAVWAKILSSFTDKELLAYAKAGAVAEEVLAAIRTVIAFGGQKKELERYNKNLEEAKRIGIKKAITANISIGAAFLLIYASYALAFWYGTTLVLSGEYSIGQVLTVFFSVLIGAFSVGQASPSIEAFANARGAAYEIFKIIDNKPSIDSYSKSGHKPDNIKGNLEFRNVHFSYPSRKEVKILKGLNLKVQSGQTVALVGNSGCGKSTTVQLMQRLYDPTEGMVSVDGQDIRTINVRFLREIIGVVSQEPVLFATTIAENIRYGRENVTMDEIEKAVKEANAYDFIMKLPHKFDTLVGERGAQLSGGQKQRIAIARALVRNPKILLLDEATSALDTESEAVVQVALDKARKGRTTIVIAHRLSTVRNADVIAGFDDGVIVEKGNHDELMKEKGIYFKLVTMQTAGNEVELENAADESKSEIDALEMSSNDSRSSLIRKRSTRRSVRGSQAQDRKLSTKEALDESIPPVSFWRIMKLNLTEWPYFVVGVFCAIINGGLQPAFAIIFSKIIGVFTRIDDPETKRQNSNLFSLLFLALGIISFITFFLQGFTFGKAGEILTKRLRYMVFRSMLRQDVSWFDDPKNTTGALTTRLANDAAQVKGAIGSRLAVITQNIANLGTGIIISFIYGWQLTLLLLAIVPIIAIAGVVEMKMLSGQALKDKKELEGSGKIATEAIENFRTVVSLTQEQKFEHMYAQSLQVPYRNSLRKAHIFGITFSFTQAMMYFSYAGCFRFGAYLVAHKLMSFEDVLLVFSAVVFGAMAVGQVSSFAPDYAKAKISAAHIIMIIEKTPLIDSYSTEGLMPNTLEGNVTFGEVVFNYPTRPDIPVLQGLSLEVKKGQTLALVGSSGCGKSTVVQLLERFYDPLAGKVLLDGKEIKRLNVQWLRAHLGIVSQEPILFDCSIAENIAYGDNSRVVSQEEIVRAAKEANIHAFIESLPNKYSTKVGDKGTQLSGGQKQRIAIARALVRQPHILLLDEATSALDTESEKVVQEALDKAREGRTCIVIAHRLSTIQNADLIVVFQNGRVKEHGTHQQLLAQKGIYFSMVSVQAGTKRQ
ABCG2 inh = inhibitors of human ABCG2 transporter, ABCB1 counter-screen. Q9UNQ0. IgMXP3 cells, JC-1 efflux, flow cytometry. inhibition, % at 6.6 µM. hit rate 0.1% among 190,000. AID 1325;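 active = inhibition above 80%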;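 note: 0% = DMSO and 100% = nicardipine control wells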
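test system = two drug-resistant human cell lines, ABCG2 and ABCB1 | amount = 3 million cells/mL final, two lines in 1:1 ratio | reagent = JC-1 transporter substrate | doses = one concentration, 6.6 µM final | incubation = 10 min at 25 °C | signal = flow cytometric JC-1 green MFI at 530 nm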
RGS8-Gao = regulators of human RGS8-Galphao interaction; P09471; multiplexed bead flow cytometry, RGS8-Galphao binding; actives lie on both sides; response (percent of control binding), % at 10 µM; hit rate 0.34% among 220,000; in the data active = response below about 60% or above about 140%; inactive = in between;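 note: Galphao activated as the GDP aluminium fluoride complex binding bead-coupled RGS8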
RGS4-Gao reg = modulates binding of RGS4 to human Galphao; hit rate 0.33% among 220,000; P09471; AID 1415; Multiplexed bead flow cytometry; actives lie on both sides; binding response (% of control), % at 10 µM; in the data active = binding response below about 49% or above about 150%; inactive = in between;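 note: fluorescent Galphao activated with aluminum fluoride binding bead-coupled RGS4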
RGS7-Gao reg = regulators of human RGS7-Galphao interaction; P09471; Multiplexed bead flow cytometry, RGS7-Galphao binding; actives lie on both sides; binding response (% of control), % at 10 µM; hit rate 0.35% among 220,000; in the data active = binding response below about 49% or above about 150%; inconclusive = no clear call, values can overlap the other calls; inactive = in between;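 note: fluorescent Galphao held in activated GDP-AlF4 state binding bead-coupled RGS7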
RGS-Gao = modulates binding between human RGS4 and Galphao; hit rate 99% among 1,600; multiplexed bead flow cytometry, RGS–Galpha-o binding; shares compounds with RGS16-Gao HTS; RGS4–Galpha-o binding response, % at 10 µM;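 note: fluorescently labeled Galpha-o bound to GDP with aluminium fluoride binding biotinylated RGS beads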
Avidin counter = counter-screen: compounds disrupting biotin binding to avidin beads; inhibition, % at 10 µM; AID 1783; 1,700 tested, under 10 active; shares compounds with RGS16-Gao HTS; streptavidin beads, fluorescein-biotin binding, flow cytometry;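 active = inhibition above 50%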;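 note: median green fluorescence of gated singlet beads compared with DMSO control wells; 0% = DMSO wells and 100% = complete loss of bead fluorescence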
RGS8-Gao single = confirmation of regulators of human RGS8-Galphao interaction. AID 1836. hit rate 3% among 1,700. bead-based flow cytometry RGS8-Galphao binding, fluorescence; actives lie on both sides. shares compounds with RGS16-Gao HTS. binding response (% of control), % at 10 µM; in the data active = binding response below about 72% or above about 130%; inactive = in between;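 note: Galphao activated as GDP AlF4 complex before binding bead RGS8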
RGS7-Gao confirm = RGS7-Galphao interaction regulation, single point confirmation. shares compounds with RGS16-Gao HTS. response (percent of control binding), % at 10 µM. bead-based flow cytometry RGS7-Galphao binding; actives lie on both sides. hit rate 7.8% among 1,700. AID 1837; in the data active = response below about 75% or above about 130%; inactive = in between;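 note: fluorescent Galphao activated with GDP and aluminum fluoride binding bead-coupled RGS7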
RGS16-Gao conf = confirmation of regulators of human RGS16-Galphao interaction; response (% of control binding), % at 10 µM; shares compounds with RGS16-Gao HTS; AID 1838; bead-based flow cytometry, RGS16-Galphao binding; actives lie on both sides; hit rate 4% among 1,700; in the data active = response below about 74% or above about 130%; inactive = in between;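 note: Galphao activated as the GDP aluminium fluoride complex binding bead-coupled RGS16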
RGS4-Gao single = confirmation of regulators of human RGS4-Galphao interaction. shares compounds with RGS16-Gao HTS. RGS4-Galphao binding, multiplexed bead flow cytometry; actives lie on both sides. binding response (% of control), % at 10 µM. hit rate 4% among 1,700; in the data active = binding response below about 74% or above about 130%; inactive = in between
RGS19-Gao single = confirmation of regulators of human RGS19-Galphao interaction; hit rate 5% among 1,700; bead-based flow cytometry RGS19-Galphao binding; actives lie on both sides; shares compounds with RGS16-Gao HTS; response (percent of control binding), % at 10 µM; in the data active = response below about 50% or above about 160%; inactive = in between;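 note: 100% = no compound control and 0% = blank background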
* hit, by the source's call; ? = inconclusive; . = not tested or not shown; [ ] = remark or other dose. A selection: hits, their analogues and other compounds. The true share with any hit is near 0.83%. Unless noted, the rule behind the calls is not given here.

SMILES	RGS16-Gao HTS	ABCB1 inh	ABCG2 inh	RGS8-Gao	RGS4-Gao reg	RGS7-Gao reg	RGS-Gao	Avidin counter	RGS8-Gao single	RGS7-Gao confirm	RGS16-Gao conf	RGS4-Gao single	RGS19-Gao single
CN1CCN(CCP(=O)(c2ccccc2)c2ccccc2)CC1	.	0.3	0.9	.	.	.	.	0.2	98.7	96.9	97.8	98.6	96.9
CCOC(=O)N1CCN(S(=O)(=O)c2cccc3nonc23)CC1	102.1	0.1	0.3	99.2	100.7	101.7	.	.	.	.	.	.	.
CC(=O)O/N=C1\C(=O)N(Cc2ccc(C)cc2)c2ccccc21	17.9	1.2	2.4	58.0*	76.0	71.2	76.0*	.	.	.	.	.	.
Cn1c(=O)oc2cc(S(=O)(=O)N3CCC(C(=O)NCCc4ccccc4)CC3)ccc21	106	.	.	105	105	?	.	.	.	.	.	.	.
CCCNC(=O)Cn1sc2nc(C)cc(C)c2c1=O	15.5*	.	.	60.0	78.2	?	78.2*	0.0	52.2*	69.5*	9.1*	73.3*	3.9*
Cc1cc(C(=O)CSc2nc3ccccc3c(=O)[nH]2)c(C)n1C	11.1*	0.4	2.0	10.3*	18.4*	8.0*	.	0.0	103.7	102.3	103.6	101.6	98.2
COc1ccc2cc(S(=O)(=O)N3CCOCC3)ccc2c1	101.3	0.4	1.5	98.5	102.5	101.3	.	.	.	.	.	.	.
FC(F)C(F)(F)c1cc(-c2ccc(Cl)cc2)n[nH]1	108.3	.	.	104.0	109.6	?	.	.	.	.	.	.	.
Cc1ccc(CSCCC(=O)NCCc2ccc(Cl)cc2)cc1	212.1	3.2	2.2	112.0	188.2*[activator]	211.7*[activator]	.	1.7	95.0	94.9	95.1	96.7	86.6
COc1ccc(CC(=O)N2CCCc3ccccc32)cc1OC	84.7	0.6	8.9	95.7	99.5	100.9	.	.	.	.	.	.	.
Cc1ccc(C)c(NC(=O)c2ccccc2NS(=O)(=O)c2cc([N+](=O)[O-])ccc2C)c1	188.4*[activator]	0.6	24.5	121.0	103.7	103.0	103.7*	.	.	.	.	.	.
COc1cc2c(C)nc3c(c(C)nn3-c3ccccc3)c2cc1OC	108.7	0.1	0.7	92.0	97.8	84.9	.	.	.	.	.	.	.
Cc1c(NC(=O)Nc2ccc3c(c2)OCO3)c(=O)n(-c2ccccc2)n1C	120.0	0.5	3.7	103.9	121.8	226.6*[activator]	121.8*	-1.3	100.2	97.2	101.4	101.1	101.3
CN(C(=O)COC(=O)c1ccc2ccccc2n1)C1CCS(=O)(=O)C1 (stereo not given)	107.4	0.4	2.2	100.9	99.8	100.3	.	.	.	.	.	.	.
O=C(OCC(=O)N1CCOCC1)c1ccc2c(c1)OCCO2	-154.4	-0.6	-3.3	41.9*	32.1*	29.8*	.	.	.	.	.	.	.
COc1ccc(NC(=O)Cn2nnc(-c3ccccc3NC(=O)c3ccco3)n2)cc1	102.8	0.2	1.0	103.1	105.9	105.2	.	.	.	.	.	.	.
CC(=O)Nc1ccc(Nc2ccc(N3C(=O)CCCC3=O)cc2[N+](=O)[O-])cc1	32.7	1.7	21.2	52.9*	45.8*	47.4*	.	-3.1	104.9	102.7	106.8	103.4	94.4
CC1CN(C2CCN(C(=O)COc3ccc(Cl)cc3)CC2)CC(C)O1 (stereo not given)	101.5	1.0	3.3	100.4	98.6	100.0	.	.	.	.	.	.	.
O=C(c1ccc(=O)[nH]c1)N(Cc1cccs1)C1(C(=O)NC2CCCC2)CCCCC1	259.0*[activator]	0.7	2.9	140.6*[activator]	115.5	108.3	115.5*	-0.7	104.5	104.9	105.1	102.7	101.2
S=c1[nH]nc(-c2ccc(Cl)cc2)n1/N=C/C=C/c1ccco1	97.0	.	.	96.1	99.1	?	.	.	.	.	.	.	.
O=C(c1cc(-c2cccnc2)nc2ccccc12)N1CCCc2ccccc21	12.7*	1.9	5.7	87.4	96.1	93.7	96.1*	0.6	103.1	104.5	104.0	105.1	108.8
Cc1ccc2cc(C)c(Sc3nnnn3-c3ccccc3)nc2c1	190.8*[activator]	-0.2	-4.4	119.4	112.1	105.5	112.1*	-1.0	109.2	110.7	114.4	108.4	125.9
CCOC(=O)C(=Cc1ccc(F)cc1)C(=O)OCC	104.7	0.5	3.3	99.7	102.1	102.1	.	.	.	.	.	.	.
O=C(CN1CCC(n2nnc3cc(F)ccc32)CC1)Nc1ccc2c(c1)CCC2	.	3.0	12.1	.	.	.	.	1.6	99.5	99.6	98.9	100.4	91.7
CCNC(=O)COC(=O)CCNC(=O)c1ccc(Cl)cc1	99.6	.	.	100.5	100.1	?	.	.	.	.	.	.	.
SMILES	RGS16-Gao HTS	ABCB1 inh	ABCG2 inh	RGS8-Gao	RGS4-Gao reg	RGS7-Gao reg	RGS-Gao	Avidin counter	RGS8-Gao single	RGS7-Gao confirm	RGS16-Gao conf	RGS4-Gao single	RGS19-Gao single
O=C1c2ccccc2C(=O)N1CCCCN(C(=O)c1ccc(Cl)s1)c1ccc(Cl)cc1	103.8	12.0	-0.5	101.7	103.9	103.4	.	.	.	.	.	.	.
COc1cc(C(F)(F)F)nc(-c2ccccn2)n1	104.0	0.2	5.0	101.8	101.3	?	.	.	.	.	.	.	.
O=C(c1ccccc1)N1CCN2C(=O)c3ccccc3C12c1ccc(Cl)cc1 (stereo not given)	105.1	0.5	0.8	101.9	99.0	100.3	.	.	.	.	.	.	.
CCC(C)(C)c1nnc(NC(=O)c2cccc([N+](=O)[O-])c2)s1	20.3*	.	5.8	74.9	88.8	89.2	88.8*	1.8	103.2	105.4	108.7	106.9	92.0
CC12CCC(C1)C(C)(C)C2OC(=O)c1ccccc1C(=O)O (stereo not given)	144.9	.	.	128.4	154.8*[activator]	?	.	-1.4	92.9	89.6	91.6	91.8	107.1
CNC(=O)C1CC(=O)N(CCc2ccccc2)C(=Nc2ccc(OC)cc2)S1 (stereo not given)	103.7	0.4	3.2	102.8	102.9	99.7	.	.	.	.	.	.	.
CC1CCN(C(=O)c2ccc(N3C(=O)C4CCC(C)CC4C3=O)cc2)CC1 (stereo not given)	45.4	.	.	66.9	32.0*	?	.	-0.2	101.1	106.3	102.1	102.3	96.5
